# Results collected from several papers.
# Target: Serine/threonine-protein kinase N2 (PKN2, Homo sapiens, UniProt Q16513)
Structure (SMILES),observed,technique,tested at,remaining binding
COc1ccnn2ncc(-c3ccnc(N(C)C)n3)c12,binding,,1 µM,87%
O=C(NCCCC1CCCCC1)c1ccc(CNC(=O)c2cnn(-c3ccccc3)c2C(F)(F)F)cc1,cell-free assay,competition with immobilised ligand,0.1 µM,100%
COc1cnc(Nc2cccc(S(N)(=O)=O)c2)nc1N1CCN(c2ccccc2)C(=O)C1,binding,competition with immobilised ligand,1 µM,100%
CC(=O)Nc1c(C(C)=O)c(=O)n(C)c2nc(-c3ccc(Cl)cc3Cl)c(-c3ccc(Cl)cc3)cc12,cell-free assay,competition with immobilised ligand,1 µM,100%
c1cncc(-c2cccc(Nc3nccc(NC4CCCCC4)n3)c2)c1,binding,competition with immobilised ligand,10 µM,43%
CN(C)c1nccc(-c2cnc3ncccn23)n1,binding,,1 µM,93%
O=C1NC(c2ccccn2)Sc2ccccc21 (stereo not shown),cell-free assay,competition with immobilised ligand,1 µM,100%
O=C(NCCCN1CCOCC1)c1ccc(Nc2nccc(-c3cc4ccccc4s3)n2)cc1,binding,competition with immobilised ligand,1 µM,53%
O=C(NCC1CCOCC1)c1n[nH]cc1NC(=O)c1c(F)cccc1F,binding,competition with immobilised ligand,1 µM,89%
N[C@@H]1CCN(c2nccc(-c3cnn4ncccc34)n2)C1,binding,,1 µM,100%
Cc1nc(C2CCN(C(=O)c3ccc(OC(F)(F)F)cc3N)CC2)c2ncc(N3CCN(C)CC3)cc2n1,cell-free assay,competition with immobilised ligand,1 µM,100%
CN(c1nccc(-c2cnn3ncccc23)n1)C1CC1,binding,,1 µM,89%
C[C@@H]1CN(c2cc(-c3n[nH]c4ccc(OC5(C)CC5)cc34)ncn2)C[C@H](C)O1,cell-free assay,competition with immobilised ligand,0.1 µM,89%
Nc1ncc2c(n1)-c1c([nH]c3ccc(C#CC4CC4)cc13)CCCC2,binding,competition with immobilised ligand,1 µM,72%
O=C(NCCCN1CCOCC1)c1ccc(Nc2ncc(Cl)c(-c3ccc(Cl)s3)n2)cc1,binding,competition with immobilised ligand,1 µM,36%
FC(F)(F)Oc1cccc(-c2cnc3ccc(-c4ccncc4)nn23)c1,cell-free assay,competition with immobilised ligand,5 µM,91%
CN(C)c1ncc(F)c(-c2cnn3ncccc23)n1,binding,,1 µM,100%
O=C(c1ccc(Nc2nccc(-c3cc4ccccc4s3)n2)cc1)N1CCC(N2CCCC2)CC1,binding,competition with immobilised ligand,1 µM,45%
CCN1CCN(Cc2ccc(C(=O)Nc3ccc(C)c(Oc4ccc5c(c4)CC(=O)N5)c3)cc2C(F)(F)F)CC1,binding,competition with immobilised ligand,1 µM,100%
C[C@H]1CCN(c2nccc(-c3cnn4ncccc34)n2)C1,binding,,1 µM,95%
O=C(NCc1ncc(C(F)(F)F)cc1Cl)c1ccc2c(c1)C1(CCS(=O)(=O)CC1)[C@@H](C1CC1)N2S(=O)(=O)c1ccc(F)cc1,cell-free assay,competition with immobilised ligand,1 µM,68%
CNC(=O)[C@@H]1CC[C@@H](n2c(-c3ccc4cnccc4c3)nc3ccc(C(=O)NCc4cccc(C(N)=O)c4)cc32)C1,binding,competition with immobilised ligand,1 µM,94%
